How the values were obtained:
HeLa = assay: Inhibition of HeLa S3 cell growth relative to mitomycin C action (ratio of IC50 values); type: functional, Homo sapiens
In short: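 HeLa S3 cells plated on day 0 and exposed to drug for 1 h on day 1. IC50 is the concentration giving 50% growth inhibition, taken from the concentration-response curve. Reported as IC50 of test compound divided by IC50 of mitomycin C.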

Mus musculus [1] = organism: Mus musculus; assay: 50% inhibition of solid tumor growth (Sarcoma 180 cells) in mice; type: functional
In short: (§1)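 Sarcoma 180 cells inoculated sc into the axillary region of ddY mice on day 0; compound given iv on day 1. Tumor volume compared treated versus control (T/C). ED50 is the dose giving 50% inhibition of tumor growth, from the dose-response curve. Optimal dose also recorded.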

[2] = Optimal dose was measured against sarcoma 180 cell in mice; type: functional, Mus musculus; in short: as §1
Mus musculus [3] = organism: Mus musculus; assay: T/C value was measured as tumor volume in the treated versus control mice.; type: functional; in short: as §1

Structure (SMILES)	IC50 ratio (HeLa)	ED50 (Mus musculus [1])	OD [2]	T/C (Mus musculus [3])
COC1=CC(=O)C2=C(C1=O)[C@@H](COC(N)=O)[C@@]1(OC)[C@@H]3[C@H](CN21)N3C (stereo not given in full)	0.29	7.1 mg/kg	10 mg/kg	0.36
COC1=CC(=O)C2=C(C1=O)[C@H](COC(N)=O)[C@@]1(O)[C@@H]3[C@H](CN21)N3C (stereo not given in full)	16	11 mg/kg	20 mg/kg	0.31
COC1=C(Br)C(=O)C2=C(C1=O)[C@@H](COC(N)=O)[C@@]1(OC)[C@H]3N[C@H]3CN21	1.9	8.4 mg/kg	14 mg/kg	0.47
CN1[C@H]2[C@@H]1CN1C3=C(C(=O)C(N)=C(Br)C3=O)[C@H](COC(N)=O)[C@@]21O (stereo not given in full)	>35		30 mg/kg	0.55
CC1=C(N)C(=O)C2=C(C1=O)N1C[C@H]3[C@H](N3C)[C@]1(O)[C@H]2COC(N)=O (stereo not given in full)	>20		100 mg/kg	0.59
CN1[C@H]2[C@@H]1CN1C3=C(C(=O)C(N)=CC3=O)[C@H](COC(N)=O)[C@@]21O (stereo not given in full)	>71	33 mg/kg	100 mg/kg	0.26
CO[C@@]12[C@H](COC(N)=O)C3=C(C(=O)C=C(N)C3=O)N1C[C@@H]1N[C@@H]12	3.2	2.6 mg/kg	5 mg/kg	0.25
COC1=CC(=O)C2=C(C1=O)[C@@H](COC(N)=O)[C@@]1(OC)[C@H]3N[C@H]3CN21	0.3	1.6 mg/kg	2 mg/kg	0.45
CN1[C@H]2[C@@H]1CN1C3=C(C(=O)C(N)=C(Cl)C3=O)[C@H](COC(N)=O)[C@@]21O (stereo not given in full)	>20	17 mg/kg	20 mg/kg	0.43
COC1=C(Br)C(=O)C2=C(C1=O)[C@@H](COC(N)=O)[C@@]1(OC)[C@@H]3[C@H](CN21)N3C (stereo not given in full)	>4.8		14 mg/kg	0.97
CO[C@@]12[C@H](COC(N)=O)C3=C(C(=O)C(Cl)=C(N)C3=O)N1C[C@@H]1N[C@@H]12	0.37	1.4 mg/kg	2.7 mg/kg	0.14
COC1=C(Br)C(=O)C2=C(C1=O)[C@H](COC(N)=O)[C@@]1(O)[C@@H]3[C@H](CN21)N3C (stereo not given in full)	>3.7	22 mg/kg	30 mg/kg	0.44
CO[C@@]12[C@H](COC(N)=O)C3=C(C(=O)C(Cl)=C(N)C3=O)N1C[C@H]1[C@@H]2N1C (stereo not given in full)	0.76	2.3 mg/kg	4 mg/kg	0.11
CO[C@@]12[C@H](COC(N)=O)C3=C(C(=O)C(Br)=C(N)C3=O)N1C[C@H]1[C@@H]2N1C (stereo not given in full)	1.9		4 mg/kg	0.63
CO[C@@]12[C@H](COC(N)=O)C3=C(C(=O)C=C(N)C3=O)N1C[C@H]1[C@@H]2N1C (stereo not given in full)	16	8.4 mg/kg	20 mg/kg	0.08
COC1=C(Cl)C(=O)C2=C(C1=O)[C@H](COC(N)=O)[C@@]1(O)[C@@H]3[C@H](CN21)N3C (stereo not given in full)	11		20 mg/kg	0.62
COC1=C(Cl)C(=O)C2=C(C1=O)[C@@H](COC(N)=O)[C@@]1(OC)[C@H]3N[C@H]3CN21	2.5			
COC1=C(C)C(=O)C2=C(C1=O)[C@@H](COC(N)=O)[C@@]1(OC)[C@H]3N[C@H]3CN21 [MITOMYCIN A]	0.0035	1.3 mg/kg	1.8 mg/kg	0.2
COC1=C(C)C(=O)C2=C(C1=O)[C@H](COC(N)=O)[C@@]1(O)[C@@H]3[C@H](CN21)N3C (stereo not given in full) [MITOMYCIN B]	0.29	2.8 mg/kg	4 mg/kg	0.37
CO[C@@]12[C@H](COC(N)=O)C3=C(C(=O)C(C)=C(N)C3=O)N1C[C@@H]1N[C@@H]12 [MITOMYCIN]	0.49	1.6 mg/kg	3.1 mg/kg	0.27
COC1=C(C)C(=O)C2=C(C1=O)[C@@H](COC(N)=O)[C@@]1(OC)[C@@H]3[C@H](CN21)N3C (stereo not given in full) [N-METHYL-MITOMYCIN A]	<0.031	6.5 mg/kg	8 mg/kg	0.32
CO[C@@]12[C@H](COC(N)=O)C3=C(C(=O)C(C)=C(N)C3=O)N1C[C@H]1[C@@H]2N1C (stereo not given in full) [PORFIROMYCIN]	9.5	16 mg/kg	40 mg/kg	0.23
